Activity calls are given as the source filed them. The calls are words filed in the database; no cut-off is given here.
What was measured:
[1] = target: T1, Peroxisome proliferator-activated receptor gamma (Homo sapiens) (UniProt P37231); test: In vitro effective concentration for agonist activity on human Peroxisome proliferator activated receptor gamma-Gal4 chimeric receptor in transfected CHO-K1 cells at 10 uM; type: functional, cell-based
T1 sequence (whole entry): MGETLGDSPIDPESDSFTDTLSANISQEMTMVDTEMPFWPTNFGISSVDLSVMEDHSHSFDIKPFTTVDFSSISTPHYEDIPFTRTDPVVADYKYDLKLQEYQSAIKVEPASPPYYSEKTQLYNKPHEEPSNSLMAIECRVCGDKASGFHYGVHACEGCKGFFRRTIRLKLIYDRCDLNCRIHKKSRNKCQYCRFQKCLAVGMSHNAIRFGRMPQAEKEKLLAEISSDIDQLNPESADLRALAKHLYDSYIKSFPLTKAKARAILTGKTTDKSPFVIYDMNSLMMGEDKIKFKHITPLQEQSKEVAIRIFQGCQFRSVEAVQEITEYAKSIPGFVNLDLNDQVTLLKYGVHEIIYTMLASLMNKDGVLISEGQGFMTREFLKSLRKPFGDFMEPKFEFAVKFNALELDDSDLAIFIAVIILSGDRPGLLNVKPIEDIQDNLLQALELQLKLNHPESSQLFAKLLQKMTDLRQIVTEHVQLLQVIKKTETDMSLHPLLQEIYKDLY

[2] = target: T2, Peroxisome proliferator-activated receptor delta (Homo sapiens) (UniProt Q03181); test: Agonist activity on Gal4 chimeric human Peroxisome proliferator activated receptor delta expressed in CHO-K1 cells; type: functional, cell-based
T2 sequence (whole entry): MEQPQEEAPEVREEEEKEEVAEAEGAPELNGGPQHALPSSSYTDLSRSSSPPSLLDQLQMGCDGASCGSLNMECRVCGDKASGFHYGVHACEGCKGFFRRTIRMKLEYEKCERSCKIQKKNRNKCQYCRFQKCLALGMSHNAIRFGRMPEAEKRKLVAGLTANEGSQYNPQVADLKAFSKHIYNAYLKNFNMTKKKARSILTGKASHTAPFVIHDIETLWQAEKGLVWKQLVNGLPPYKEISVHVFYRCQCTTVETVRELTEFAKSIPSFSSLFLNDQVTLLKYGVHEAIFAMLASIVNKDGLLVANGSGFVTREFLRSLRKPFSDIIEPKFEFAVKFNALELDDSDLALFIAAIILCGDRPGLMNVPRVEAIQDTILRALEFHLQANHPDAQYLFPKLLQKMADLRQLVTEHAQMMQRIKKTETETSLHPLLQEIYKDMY
Procedure, shortened: (§1)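 GAL4–human PPAR LBD chimera, reporter assay in CHO-K1 cells. Cells seeded at 5 × 10⁴/well in Ham's F12 with 10% FCS for 24 h at 37 °C. Cotransfected for 2 h (lipofectamine) per well with 40 ng GAL4/PPAR LBD, 400 ng pFR-Luc and 5 ng pRL-TK. Compounds applied for 20 h at 37 °C, then luciferase read from cell lysates. EC50 is 50% of maximal reporter activity, from curve fit, n = 3.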

[3] = target: T3, Peroxisome proliferator-activated receptor alpha (Homo sapiens) (UniProt Q07869); test: Agonist activity on Gal4 chimeric human Peroxisome proliferator activated receptor alpha expressed in CHO-K1 cells; type: functional, cell-based; procedure, shortened: as §1
T3 sequence (whole entry): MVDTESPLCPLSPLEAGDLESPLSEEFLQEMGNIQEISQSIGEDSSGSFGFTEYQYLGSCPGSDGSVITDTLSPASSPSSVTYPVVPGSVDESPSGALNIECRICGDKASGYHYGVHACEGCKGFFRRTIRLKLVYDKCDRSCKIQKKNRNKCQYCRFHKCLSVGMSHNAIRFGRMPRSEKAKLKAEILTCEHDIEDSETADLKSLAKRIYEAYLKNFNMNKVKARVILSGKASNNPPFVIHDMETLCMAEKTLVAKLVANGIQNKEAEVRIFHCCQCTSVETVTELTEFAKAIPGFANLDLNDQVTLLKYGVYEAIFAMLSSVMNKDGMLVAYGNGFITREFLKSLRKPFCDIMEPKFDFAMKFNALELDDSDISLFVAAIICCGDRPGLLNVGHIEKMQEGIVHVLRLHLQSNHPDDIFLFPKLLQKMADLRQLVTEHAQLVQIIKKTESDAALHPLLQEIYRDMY

[4] = target: T4, Peroxisome proliferator-activated receptor alpha (Homo sapiens, UniProt Q07869); type: functional, cell-based
T4 sequence (Q07869 whole entry): T3 sequence (whole entry)

[5] = target: T5, Peroxisome proliferator-activated receptor gamma (Homo sapiens, UniProt P37231)
T5 sequence (P37231 whole entry): T1 sequence (whole entry)

SMILES | IA [1] | IA [2] | IA [3] | EC50 [4] [µM] | EC50 [5] [µM]
CCCC(Cc1ccc(OC)c(C(=O)NCc2ccc(C(F)(F)F)cc2)c1)C(=O)O (stereo unspecified) | inactive |  |  |  | 
CCC(Cc1ccc(OC)c(OCCc2ccc(C(F)(F)F)cc2)c1)C(=O)O (stereo unspecified) | inactive |  |  |  | 
CCC(Cc1ccc(OC)c(C(=O)N(C)Cc2ccc(C(F)(F)F)cc2)c1)C(=O)O (stereo unspecified) | inactive | inactive | inactive |  | 
CCC(Cc1ccc(OC)c(C(=O)NCc2cccc(Oc3ccccc3)c2)c1)C(=O)O (stereo unspecified) |  | inactive |  | 0.4 | 6.2
CCC(Cc1ccc(OC)c(C(=O)NCc2ccccc2Oc2ccccc2)c1)C(=O)O (stereo unspecified) | inactive | inactive | inactive |  | 
CCC(Cc1ccc(OC)c(CNCc2ccc(C(F)(F)F)cc2)c1)C(=O)O (stereo unspecified) | inactive |  |  |  | 
COc1ccc(CCCC(=O)O)cc1C(=O)NCc1ccc(C(F)(F)F)cc1 |  | inactive |  |  | 
CCC(Cc1ccc(OC)c(C(=O)NCc2ccc(OCc3ccccc3)cc2)c1)C(=O)O (stereo unspecified) | inactive | inactive |  | 1.5 | 
CCC(Cc1ccc(OC)c(C(=O)NCc2ccc(-c3ccccc3)cc2)c1)C(=O)O (stereo unspecified) |  | inactive |  |  | 4
CCC(CC)(Cc1ccc(OC)c(C(=O)NCc2ccc(C(F)(F)F)cc2)c1)C(=O)O | inactive | inactive |  |  | 
COc1ccc(CC(C)C(=O)O)cc1C(=O)NCc1ccc(C(F)(F)F)cc1 (stereo unspecified) | inactive |  |  |  | 
CCC(Cc1ccc(OC)c(CC(=O)Nc2ccc(C(F)(F)F)cc2)c1)C(=O)O (stereo unspecified) | inactive | inactive |  |  | 
COc1ccc(CC(C)(C)C(=O)O)cc1C(=O)NCc1ccc(C(F)(F)F)cc1 | inactive | inactive |  |  | 
COc1ccc(CC(SCc2ccccc2)C(=O)O)cc1C(=O)NCc1ccc(C(F)(F)F)cc1 (stereo unspecified) | inactive | inactive | inactive |  | 
CCC(Cc1ccc(OC)c(C(=O)NCc2ccccc2OC)c1)C(=O)O (stereo unspecified) | inactive | inactive |  | 9.4 | 
CCC(Cc1ccc(OC)c(C(=O)NCCc2ccc(C(F)(F)F)cc2)c1)C(=O)O (stereo unspecified) | inactive |  |  |  | 
CCC(Cc1ccc(OC)c(CCCc2ccc(C(F)(F)F)cc2)c1)C(=O)O (stereo unspecified) | inactive |  |  |  | 
CCC(Cc1ccc(OC)c(NC(=O)Nc2ccc(C(F)(F)F)cc2)c1)C(=O)O (stereo unspecified) | inactive | inactive | inactive |  | 
CCC(Cc1ccc(OC)c(NC(=O)Cc2ccc(C(F)(F)F)cc2)c1)C(=O)O (stereo unspecified) | inactive | inactive |  |  | 

More lines, now with the values ahead:

IA [1] | IA [2] | IA [3] | EC50 [4] [µM] | EC50 [5] [µM] | SMILES
inactive | inactive | inactive |  |  | COc1ccc(CC(Sc2ccccc2)C(=O)O)cc1C(=O)NCc1ccc(C(F)(F)F)cc1 (stereo unspecified)
inactive | inactive |  |  |  | COc1ccc(CCC(=O)O)cc1C(=O)NCc1ccc(C(F)(F)F)cc1
 |  |  |  | > 10 | CCC(Cc1ccc(OC)c(CNC(=O)c2ccc(C(F)(F)F)cc2)c1)C(=O)O (stereo unspecified)
inactive | inactive | inactive |  |  | COc1ccc(CC(Oc2ccccc2)C(=O)O)cc1C(=O)NCc1ccc(C(F)(F)F)cc1 (stereo unspecified)
inactive | inactive |  |  |  | COc1ccc(CC(OC)C(=O)O)cc1C(=O)NCc1ccc(C(F)(F)F)cc1 (stereo unspecified)
inactive | inactive |  |  |  | CCC(Cc1ccc(OC)c(C(=O)Nc2ccc(C(F)(F)F)cc2)c1)C(=O)O (stereo unspecified)
inactive | inactive | inactive |  |  | COc1ccc(CC(C(=O)O)c2ccccc2)cc1C(=O)NCc1ccc(C(F)(F)F)cc1 (stereo unspecified)
inactive | inactive |  |  |  | COc1ccc(CC(C(=O)O)C(C)C)cc1C(=O)NCc1ccc(C(F)(F)F)cc1 (stereo unspecified)
inactive | inactive | inactive |  |  | COc1ccc(C(=O)O)cc1C(=O)NCc1ccc(C(F)(F)F)cc1
 | inactive |  | 3.1 |  | CCC(Cc1ccc(OC)c(C(=O)NCc2cccc(OC)c2)c1)C(=O)O (stereo unspecified)
